{"source": "ChEMBL document CHEMBL3351994", "about": "“Synthesis and biological evaluation of novel millepachine derivatives as a new class of tubulin polymerization inhibitors” (J Med Chem, 2014)", "key": {"Tubulin (Homo sapiens) [1]": {"target": "T1, Tubulin (Homo sapiens) (UniProt P68371+Q9H4B7+P0DPH7+P68366+Q13509+Q71U36+P04350+Q3ZCM7+P07437+P68363+Q9BQE3+Q6PEY2+Q13885+Q9BVA1+Q9BUF5)", "assay": "Inhibition of tubulin polymerization in human HepG2 cells assessed as spindle formation alterations at 1 uM after 24 hrs by immunofluorescence assay", "format": "cell-based", "outline": "(§1)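 HepG2 cells seeded overnight, then given 1 μM compound or DMSO for 24 h; methanol-fixed, blocked 45 min in 5% BSA/PBS, α-tubulin primary antibody overnight at 4 °C, fluorescent secondary 1 h, DAPI nuclear counterstain; microtubules and spindles imaged by fluorescence microscopy.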"}, "HUVEC [2]": {"system": "HUVEC", "assay": "Antivascular activity in HUVECs assessed as inhibition of cell migration incubated for 20 hrs by phase contrast microscopy based wound healing migration assay", "format": "functional", "conditions": "Homo sapiens", "outline": "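HUVECs grown to confluence in DMEM, then serum-starved for 16 h. Monolayer scratched with a pipet tip and washed with PBS. Serum-free DMEM with vehicle or 50, 100 or 500 nM compound added. Imaged after 20–24 h; migrated cells counted manually and expressed relative to vehicle wells; t-test.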"}, "Tubulin (Homo sapiens) [3]": {"target": "T1, Tubulin (Homo sapiens)", "assay": "Inhibition of tubulin (unknown origin) polymerization pre-incubated for 5 mins by spectrophotometry", "format": "protein-complex assay"}, "Tubulin (Homo sapiens) [4]": {"target": "T1, Tubulin (Homo sapiens)", "assay": "Inhibition of tubulin polymerization in human HepG2 cells assessed as multiple tubulin bundles at 1 uM after 24 hrs by immunofluorescence assay", "format": "cell-based", "outline": "as §1"}, "HUVEC [5]": {"system": "HUVEC", "assay": "Antivascular activity in HUVECs assessed as disruption of capillary-like tubes at 50 to 500 nM incubated for 6 hrs by matrigel based tube formation assay", "format": "functional, cell-based", "conditions": "Homo sapiens", "outline": "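HUVECs (2−4 × 10^4) in DMEM seeded on Matrigel polymerized at 37 °C for 30 min. Treated with 50, 100 or 500 nM compound or vehicle at 37 °C. Capillary networks photographed after 6 h and quantified; significance by t-test.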"}, "Tubulin (Homo sapiens) [6]": {"target": "T1, Tubulin (Homo sapiens)", "assay": "Inhibition of tubulin polymerization in human HepG2 cells assessed as microtubule polymerization alterations at 1 uM after 24 hrs by immunofluorescence assay", "format": "cell-based", "outline": "as §1"}, "Tubulin (Homo sapiens) [7]": {"target": "T1, Tubulin (Homo sapiens)", "assay": "Inhibition of tubulin polymerization in human HepG2 cells assessed as abnormal mitotic spindles at 1 uM after 24 hrs by immunofluorescence assay", "format": "cell-based", "outline": "as §1"}, "[8]": {"assay": "Antiproliferative activity against adriamycin resistant human MCF7/ADR cells assessed as inhibition of cell proliferation after 48 hrs by MTT assay", "format": "functional, cell-based", "conditions": "NCI/ADR-RES", "outline": "(§2)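 Cells grown at 37 °C in humidified 5% CO2. K562, C26 and HCT lines in RPMI-1640; other lines in DMEM; both media with 10% FBS, penicillin and streptomycin. 1000 cells/well seeded, incubated overnight, then compound at various doses for 48 h. MTT added for 4 h, formazan dissolved in DMSO, absorbance read at 590 nm. IC50 from dose–response curves, mean ± SEM of at least three independent experiments.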"}, "Mus musculus [9]": {"system": "Mus musculus", "assay": "Toxicity in human HepG2 cells xenografted Balb/C mouse assessed as mortality level at 5 mg/kg, iv dosed every 2 days for 11 days", "format": "organism-based", "design": "dose 5 mg/kg, route intravenous", "conditions": "in vivo", "outline": "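Female Balb/C or athymic nude mice, 5−6 weeks old, implanted sc in the right flank/armpit with 5 × 10^6 cells in HBSS. Once tumors reached 100 mm3, mice were randomized (6 per group) and dosed with vehicle (2.5% Tween-80, 2.5% ethanol) or drug. Toxicity signs and mortality observed daily. Body weight and caliper tumor volume measured every 2 days.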"}, "Mus musculus [10]": {"system": "Mus musculus", "assay": "Toxicity in human HepG2 cells xenografted Balb/C mouse assessed as body weight changes at 5 mg/kg, iv dosed every 2 days for 11 days", "format": "organism-based", "design": "dose 5 mg/kg, route intravenous", "conditions": "in vivo", "outline": "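Xenografts: 5 × 10^6 tumour cells injected sc in right armpit/flank of 5−6-week-old female mice; at 100 mm3 tumour volume, randomized (6 per group) and dosed in vehicle of 2.5% Tween-80 and 2.5% ethanol; body weights and caliper tumour volumes recorded every 2 days, toxicity signs and mortality daily.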"}, "HepG2 [11]": {"system": "HepG2", "assay": "Antitumor activity against human HepG2 cells xenografted in Balb/C mouse assessed as tumor mass changes at 5 mg/kg, iv dosed every 2 days for 11 days", "format": "functional", "outline": "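Female Balb/c or athymic nude mice, 5–6 weeks old. 5 × 10^6 cells in HBSS implanted sc in the right flank/armpit. Treatment began at tumor volume 100 mm3, 6 mice per group; vehicle was 2.5% Tween-80 and 2.5% ethanol. Tumor volume (π/6 × L × W²) and body weight measured every 2 days. Inhibition = (1 − treated/control tumor weight) × 100%.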"}, "[12]": {"assay": "Antiproliferative activity against human ES2 cells assessed as inhibition of cell proliferation after 48 hrs by MTT assay", "format": "functional, cell-based", "conditions": "ES-2, 48 h"}, "AGS": {"system": "AGS", "assay": "Antiproliferative activity against human AGS cells assessed as inhibition of cell proliferation after 48 hrs by MTT assay", "format": "functional, cell-based", "outline": "as §2"}, "MCF7": {"system": "MCF7", "assay": "Antiproliferative activity against human MCF7 cells assessed as inhibition of cell proliferation after 48 hrs by MTT assay", "format": "functional, cell-based", "conditions": "MCF7, 48 h", "outline": "as §2"}, "[13]": {"assay": "Antiproliferative activity against human HCT15 cells assessed as inhibition of cell proliferation after 48 hrs by MTT assay", "format": "functional, cell-based", "conditions": "HCT-15, 48 h", "outline": "as §2"}, "NCI-H358": {"system": "NCI-H358", "assay": "Antiproliferative activity against human NCI-H358 cells assessed as inhibition of cell proliferation after 48 hrs by MTT assay", "format": "functional, cell-based", "conditions": "NCI-H358, 48 h", "outline": "as §2"}, "[14]": {"assay": "Antiproliferative activity against human A2780S cells assessed as inhibition of cell proliferation after 48 hrs by MTT assay", "format": "functional, cell-based", "conditions": "A2780, 48 h", "outline": "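Cells grown in DMEM with 10% FBS, penicillin/streptomycin at 37 °C, 5% CO2. 1000 cells/well seeded, incubated overnight, then exposed to various doses for 48 h. MTT added for 4 h, formazan dissolved in DMSO, absorbance read at 590 nm. IC50 = concentration inhibiting proliferation by 50%, mean ± SEM of dose–response curves from at least three independent experiments.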"}, "[15]": {"assay": "Antiproliferative activity against mouse C26 cells assessed as inhibition of cell proliferation after 48 hrs by MTT assay", "format": "functional, cell-based", "conditions": "C26, 48 h", "outline": "as §2"}, "[16]": {"assay": "Antiproliferative activity against human DLD1 cells assessed as inhibition of cell proliferation after 48 hrs by MTT assay", "format": "functional, cell-based", "conditions": "DLD-1, 48 h", "outline": "as §2"}, "U-251": {"system": "U-251", "assay": "Antiproliferative activity against human U251 cells assessed as inhibition of cell proliferation after 48 hrs by MTT assay", "format": "functional, cell-based", "conditions": "U-251, 48 h", "outline": "as §2"}, "A-375": {"system": "A-375", "assay": "Antiproliferative activity against human A375 cells assessed as inhibition of cell proliferation after 48 hrs by MTT assay", "format": "functional, cell-based", "conditions": "A-375, 48 h", "outline": "as §2"}, "K562": {"system": "K562", "assay": "Antiproliferative activity against human K562 cells assessed as inhibition of cell proliferation after 48 hrs by MTT assay", "format": "functional, cell-based", "conditions": "K562, 48 h", "outline": "as §2"}, "HepG2 [17]": {"system": "HepG2", "assay": "Antiproliferative activity against human HepG2 cells assessed as inhibition of cell proliferation after 48 hrs by MTT assay", "format": "functional, cell-based", "conditions": "Homo sapiens, HepG2, 48 h", "outline": "as §2"}, "[18]": {"assay": "Antiproliferative activity against human HCT116 cells assessed as inhibition of cell proliferation after 48 hrs by MTT assay", "format": "functional, cell-based", "conditions": "HCT-116, 48 h"}}, "note": "The source made the active and inactive calls. The rule behind the calls is not given here."}
{"smiles": "COc1ccc(/C=C/C(=O)c2ccc(OC)c3c2OC(C)(C)C=C3)cc1N", "values": [{"measurement": "inhibition", "setting": "Tubulin (Homo sapiens) [1]", "value": "Active"}, {"measurement": "inhibition", "setting": "HUVEC [2]", "value": "Dose-dependent effect"}, {"measurement": "inhibition", "setting": "Tubulin (Homo sapiens) [3]", "value": "Dose-dependent effect"}, {"measurement": "inhibition", "setting": "Tubulin (Homo sapiens) [4]", "value": "Active"}, {"measurement": "inhibition", "setting": "HUVEC [5]", "value": "Dose-dependent effect"}, {"measurement": "inhibition", "setting": "Tubulin (Homo sapiens) [6]", "value": "Active"}, {"measurement": "inhibition", "setting": "Tubulin (Homo sapiens) [7]", "value": "Active"}]}
{"smiles": "COc1cccc2c1C(=O)c1c(O)c3c(c(O)c1C2=O)C[C@@](O)(C(=O)CO)C[C@@H]3O[C@H]1C[C@H](N)[C@H](O)[C@H](C)O1.Cl", "note": "[DOXORUBICIN HYDROCHLORIDE]", "values": [{"measurement": "IC50", "setting": "[8]", "value": 5300, "unit": "nM"}, {"measurement": "Activity", "setting": "Mus musculus [9]", "value": "Non-toxic"}, {"measurement": "Activity", "setting": "Mus musculus [10]", "value": 0.5, "unit": "%"}, {"measurement": "Activity", "setting": "HepG2 [11]", "value": 61, "unit": "%"}]}
{"smiles": "COc1cc2c(c(OC)c1OC)-c1ccc(OC)c(=O)cc1[C@@H](NC(C)=O)CC2", "note": "[COLCHICINE]", "values": [{"measurement": "IC50", "setting": "[12]", "value": 18, "unit": "nM"}, {"measurement": "IC50", "setting": "AGS", "value": 9, "unit": "nM"}, {"measurement": "IC50", "setting": "MCF7", "value": 58, "unit": "nM"}, {"measurement": "IC50", "setting": "[13]", "value": 16, "unit": "nM"}, {"measurement": "IC50", "setting": "NCI-H358", "value": 4, "unit": "nM"}, {"measurement": "IC50", "setting": "[14]", "value": 4, "unit": "nM"}, {"measurement": "IC50", "setting": "[15]", "value": 344, "unit": "nM"}, {"measurement": "IC50", "setting": "[16]", "value": 11, "unit": "nM"}, {"measurement": "IC50", "setting": "U-251", "value": 20, "unit": "nM"}, {"measurement": "IC50", "setting": "A-375", "value": 12, "unit": "nM"}, {"measurement": "IC50", "setting": "K562", "value": 16, "unit": "nM"}, {"measurement": "IC50", "setting": "HepG2 [17]", "value": 42, "unit": "nM"}, {"measurement": "IC50", "setting": "[18]", "value": 15, "unit": "nM"}]}
